High-throughput results: PubChem, several laboratories
TDP2 absorb – TDP2 (human) inhibition, absorbance primary screen; inhibition, % at 12.8 µM; recombinant TDP2, T5PNP hydrolysis, p-nitrophenol absorbance 415 nm; 0.34% of 370,000 active; O95551;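 active means inhibition above the mean of all tested compounds plus 3 SD, set per campaign, cut at about 25% in these data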
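Evaluation: % inhibition relative to enzyme-containing and enzyme-free wells. Material: recombinant human TDP2. Benchmarks: enzyme-free and DMSO wells. Timing: enzyme reaction with compound for 2 h at 37 °C. Compound dosing: 12.8 µM only. Measured by: p-Nitrophenol epi absorbance. Reagent: T5PNP substrate at 5 mM, a TopII-DNA adduct mimic. Replication: single well per compound.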
Fh CTSL1 inh – counter-screen for PFM18AAP inhibitors: inhibitors of F. hepatica cathepsin L1; inhibition, % at 5.96 µM; 0.49% of 300,000 active; recombinant F. hepatica cathepsin L1, Z-Leu-Arg-MCA fluorescence;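 active means inhibition above the mean of all tested compounds plus 3 SD, set per screening campaign, cut at about 17% in these data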
Apaf1 inhib – blocks human Apaf-1 apoptosome activity; 0.71% of 330,000 active; inhibition, % at 20 µM; O14727; reconstituted apoptosome caspase-3 activity, DEVD-Rh110 fluorescence; active means inhibition of at least 40% at 20 µM
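detection = Rh110 fluorescence intensity | test system = biochemical Apaf-1 apoptosome reconstitution | also added = cytochrome c and DEVD-Rh110 substrate | schedule = 30 min plus 50 min, RT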
GSTO1 counter – counter-screen for RBBP9 inhibitors: inhibitors of human GSTO1 | P78417 | recombinant GSTO1, activity-based probe fluorescence polarization | inhibition, % at 5.96 µM | 1.1% of 300,000 active;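 active means inhibition above the campaign mean inhibition plus 3 SD, cut at about 35% in these data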
PAD4 inh – inhibitors of human PAD4 | Q9UM07 | recombinant PAD4, RCA probe fluorescence polarization | inhibition, % at 6.36 µM | 0.41% of 330,000 active;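 active means percent inhibition above a cutoff equal to the mean of all tested compounds plus 3 SD, cut at about 15% in these data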
Target sequence (Q9UM07 whole entry, looked up): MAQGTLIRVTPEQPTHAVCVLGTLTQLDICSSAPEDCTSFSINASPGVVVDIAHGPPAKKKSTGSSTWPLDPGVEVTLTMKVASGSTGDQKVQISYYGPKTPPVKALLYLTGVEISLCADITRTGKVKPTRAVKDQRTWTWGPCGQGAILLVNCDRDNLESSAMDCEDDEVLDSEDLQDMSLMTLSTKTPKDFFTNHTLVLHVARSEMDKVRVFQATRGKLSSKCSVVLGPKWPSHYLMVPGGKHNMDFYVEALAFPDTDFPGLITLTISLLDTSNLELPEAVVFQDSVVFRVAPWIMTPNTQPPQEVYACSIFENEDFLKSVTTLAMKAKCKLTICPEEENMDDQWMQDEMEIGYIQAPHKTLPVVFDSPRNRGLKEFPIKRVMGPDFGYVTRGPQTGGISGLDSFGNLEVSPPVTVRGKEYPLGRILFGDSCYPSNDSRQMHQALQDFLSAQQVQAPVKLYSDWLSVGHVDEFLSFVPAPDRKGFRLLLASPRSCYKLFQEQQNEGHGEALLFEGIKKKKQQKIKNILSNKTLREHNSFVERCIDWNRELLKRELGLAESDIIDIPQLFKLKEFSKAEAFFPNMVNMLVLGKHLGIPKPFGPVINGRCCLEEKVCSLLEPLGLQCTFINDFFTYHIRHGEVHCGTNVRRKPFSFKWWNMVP
Numbers stand for hits; - = inactive; . = no result given. This is a sample that favours compounds with a hit; in the whole collection about 1.8% have one here.

SMILES | TDP2 absorb | Fh CTSL1 inh | Apaf1 inhib | GSTO1 counter | PAD4 inh
O=C(COC(=O)c1ccc(O)cc1O)NCCN1C(=O)CSC1=O | - | - | - | - | -
CN[C@H]1C[C@H]2c3[nH]c4c(-c5ccccc5)cccc4c3CCN2C[C@H]1[C@H](C)O | - | . | . | . | .
COc1ccc(-c2nc3c(-c4ccccc4)cnn3cc2C)cc1F | - | 20 | - | - | -
Cc1ccc2c(c1)N(CCCC(=O)N(C)Cc1ccc(F)cc1)C(=O)CO2 | - | . | . | . | .
CCOc1ccc(S(=O)(=O)NCCC(=O)NCC(c2ccc(F)cc2)N2CCOCC2)cc1 (stereo not given) | - | 18.1 | - | - | -
COc1cccc(CNC(=O)C2CCC(CNS(=O)(=O)c3cccc4cccnc34)CC2)c1OC (stereo not given) | - | . | . | . | .
O=C1NCN(c2ccccc2)C12CCN(CCCC(c1ccc(F)cc1)c1ccc(F)cc1)CC2 | - | - | 55 | - | -
c1ccc(-c2nnc(-c3ccccc3)o2)cc1 | - | - | - | - | -
CC[C@]12c3[nH]c4ccccc4c3CCN1C(=O)C(CC(=O)NC/C=C(\C)CCC=C(C)C)C[C@@H]2C(=O)N1CCN(C(=O)c2ccco2)CC1 (stereo not given in full) | - | . | - | . | -
COC(=O)C[C@H]1CC[C@H]2[C@H](COc3ccc(NC(=O)c4ccccc4F)cc3C(=O)N2C)O1 | - | . | . | . | .
N/C(=N\OS(=O)(=O)c1ccccc1)c1ccncc1 | - | 33.1 | - | - | -
Cc1cccc2nc(-c3ccccc3)c(-c3ccc(CN4CCC5(CC4)CNc4ccccc45)cc3)nc12 | - | . | . | . | .
Cc1ccc(-c2nnc(SCC(=O)c3ccc(O)c(O)c3)n2-c2ccc(Cl)cc2)cc1 | - | . | . | . | .
CCCNC(=O)OC[C@H]1O[C@H](CCO/N=C(\C)CCN2CCc3nc(-c4ccccc4)c(-c4ccccc4)cc3C2)C=C[C@@H]1Oc1ccc(OC)cc1 | . | - | 53 | - | -
C#CCOCCOCCOCCNc1nc(N2CCN(C(=O)CCCCCCCCCCNC(=O)Cn3cc(CCCCCN)nn3)CC2)nc(N2CCN(C(=O)CCCCCCCCCCNC(=O)[C@H](CO)n3cc(CCCCCN)nn3)CC2)n1 | . | - | 62.9 | - | -
CCOc1ccc(N2C(=O)CS/C2=C(\C(Cl)=C(Cl)Cl)[N+](=O)[O-])cc1 | . | - | - | 51 | -
Cn1c(=O)oc2cc(S(=O)(=O)N3CCN(C(=O)C4CCCO4)CC3)ccc21 (stereo not given) | - | . | . | . | .
COc1ccc(S(=O)(=O)n2nc(OC(C)=O)cc2N(C(C)=O)C(C)=O)cc1 | 29 | - | - | - | -
O=C(NCCCN1CCOCC1)c1coc2ccccc2c1=O | - | - | - | 35 | -
COc1ccc(OC)c(/C=N/NC(=O)CCc2ccc(O)c(O)c2)c1 | - | - | - | 36 | -
CC(C)(C)OC(=O)NCCCC1=CC2=CC(=O)C(C)(OC(=O)C3CCCC3)C(=O)C2=CO1 (stereo not given) | . | - | - | - | 26
CCN1C(=O)C(O)(CC(=O)/C=C/C=C/c2ccccc2)c2ccccc21 (stereo not given) | - | 22 | - | - | -
CC1(O)C(=O)C2(C)C=CC1C1C(=O)N(c3ccccc3)C(=O)C12 (stereo not given) | - | . | . | . | .
O=C(CCCN1C(=O)C2CCCCN2C1=O)N1CCN(c2ccc([N+](=O)[O-])cc2)CC1 (stereo not given) | - | 20 | - | - | -
CCc1ccc(/C=C/C(=O)c2cc(Br)ccc(=O)c2O)cc1 | - | - | - | - | -
SMILES | TDP2 absorb | Fh CTSL1 inh | Apaf1 inhib | GSTO1 counter | PAD4 inh
c1ccc(Nc2nnc(-c3ccc4c(c3)OCO4)o2)cc1 | - | . | . | . | .
Cc1nc(NC2CCCCC2)c2nnn(Cc3ccccc3Cl)c2n1 | - | - | - | - | -
C#CCOCCOCCOCCNc1nc(N2CCN(C(=O)[C@H]([C@@H](C)CC)n3cc([C@@H](N)Cc4ccc(O)cc4)nn3)CC2)nc(N2CCN(C(=O)[C@H](Cc3cc4ccccc4[nH]3)n3cc([C@@H](N)C(C)CC)nn3)CC2)n1 (stereo not given in full) | . | - | 49 | - | -
O=C(CSc1nnnn1-c1ccc2c(c1)OCCO2)OC1CCCCC1 | - | 78.0 | - | - | -
COc1ccc(S(=O)(=O)Nc2ccccc2C(=O)NC(C)(C)C)cc1OC | - | - | - | - | -
C=CCn1c(SCC(=O)N2N=C(c3ccco3)CC2c2ccco2)nnc1-c1ccncc1 (stereo not given) | - | - | - | - | -
C#CCOCCOCCOCCNc1nc(N2CCN(C(=O)CCCCCCCCCCNC(=O)Cn3cc(C[C@@H](C)O)nn3)CC2)nc(N2CCN(C(=O)CCCCCCCCCCNC(=O)[C@H](CCCCN)n3cc(C[C@@H](C)CC)nn3)CC2)n1 | . | - | 70.5 | - | -
CC1(C)CC(=O)C2=C(C1)OC1=C(C(=O)CC(C)(C)C1)C2c1ccc(O)c([N+](=O)[O-])c1 | - | 18 | - | - | -
O=C(CCl)N1c2ccccc2OCC1c1ccccc1 (stereo not given) | - | - | - | 64 | -
O=C(c1cccc(F)c1)N1CCN(C2CCCCC2)CC1 | - | - | - | - | -
COC(=O)[C@]12CCCCC=C1N(Cc1ccc(OC)cc1)C(=O)[C@@H]2CC(=O)NCCCN1CCCC1=O | - | . | . | . | .
COC(=O)c1cc2c(c3c4cc(OC)ccc4n(S(=O)(=O)c4cccc(C)c4)c13)C(=O)N(Cc1ccc(C(F)(F)F)cc1)C2 | - | . | . | . | .
Oc1ccc(/C=N/NC(=S)N2CCOCC2)cc1 | - | 17 | - | - | -
O=S(=O)(Nc1nc2c(s1)CCCC2)c1ccc2ccccc2c1 | - | - | - | - | -
CC(C)CCNC(=O)NC(=O)COC(=O)CNC(=O)C1CCCCC1 | - | 26 | - | - | -
CCN(CC)S(=O)(=O)c1cccc(C(=O)N/N=C/c2cccc(O)c2O)c1 | - | - | - | 43 | -
COC1=C(Br)C(=O)c2nc(C)ccc2C1=O | 25 | . | . | . | .
Cc1cc(SCC(=O)c2ccc(O)c(O)c2)n2nc(C)c(-c3ccccc3)c2n1 | - | - | - | 35 | -
COc1ccc(CNS(=O)(=O)CC2NCc3cc(OC)ccc32)cc1 (stereo not given) | - | . | . | . | .
Cc1cccc(CS(=O)(=O)c2nnc([C@H](Cc3ccccc3)NC(=O)OC(C)(C)C)o2)c1 | . | 31 | - | - | -
COc1ccc(-n2c(C)cc(C(=O)CCl)c2C)cc1 | - | - | - | 97 | -
CS(=O)(=O)c1ccccc1C(=O)NC1CCCc2ccccc21 (stereo not given) | - | 21 | - | - | -
N#Cc1ccc(NC(=O)COC(=O)CNC(=O)C2CCCCC2)cc1 | - | 31 | - | - | -
Cc1ccc(-c2ccc(/C=C/C(=O)c3ccccc3)o2)cc1 | - | 41 | - | - | -
CC(C)CNc1cccc2c1S(=O)(=O)N[C@@H](C)CO2 | - | . | . | . | .
CCCCC1=CC2=CC(=O)C(C)(OC(=O)c3ccc(Cl)nc3)C(=O)C2=CO1 (stereo not given) | . | - | - | - | 20
CCN(CC)c1cccc(OCC(=O)N(C)CCC#N)c1 | - | - | - | - | 45
